Bioassay records: PubChem BioAssay, several laboratories
The entries come from a sample that favours hits as a whole.
H69AR inhibit – proliferation blockers of H69AR lung cancer cells, primary screen, cell-based, human, 86K library; H69AR lung tumor viability, ATP luminescence, 72 h; hits give low values; viability, % at 10 µM; 85,000 compounds, 6% hits; AID 598, 2007;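 active = viability at or below 40%; inactive = viability above 40%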;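 note: multidrug resistant small cell line overexpressing MRP-1 efflux transporter; 100% = mean luminescence of untreated control wells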
PTK2B oligo ant – antagonists of Pyk2 self-association, primary screen, Q293 cells, FERM NanoBiT luminescence, HTS | hits give low values | AID 1347419, 2020 | 99,000 compounds, 0.83% hits | Protein-tyrosine kinase 2-beta (Homo sapiens), Q14289 | z-score (the deposit names both 25 µM and 10 µM);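 active = Z-score of -3 or lower, scaled per plate to the spread of control and sample wells; inactive = z-score above -3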;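 note: negative z-score means lost luminescence so less FERM oligomerization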
HUVEC inhibit – inhibitors of HUVEC proliferation, primary screen, cell-based, 384-well | CellTiter-Glo luminescence, 72 h; hits give low values | viability, % at 10 µM (by protocol) | 86,000 compounds, 1.1% hits | AID 648, 2007;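 active = viability at or below 30%; inactive = viability above 30%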;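 note: 100% = median luminescence of DMSO-only cell control wells on each plate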
bCat KO growth – primary screen for growth suppressors in beta-catenin knockout HCT116 cells (colon tumor, human); HCT116 beta-catenin knockout viability, CellTiter-Glo, 60 h; hits give low values; 140,000 compounds, 1.5% hits; viability, % at 10 µM; AID 818, 2007;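 active = viability at or under a set limit, the compound median less 4 SD, cut at about 6% in these data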;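 note: 0% = Hyamine 1622 control at 20 µM and 100% = untreated cell control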
PTEN del growth – growth suppression of PTEN-null HCT116, primary screen, cell-based, CellTiter-Glo | HCT116 PTEN-null viability, 60 h; hits give low values | viability, % at 10 µM | AID 827, 2007 | 140,000 compounds, 1.2% hits;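 active = viability at or below a set limit, 4 SD under the median of all tested compounds, cut at about 3.7% in these data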;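 note: PTEN knockout HCT116 line with beta catenin targeted HCT116 as companion control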
Lung fibro prol – antiproliferative effect on LL 47 fibroblasts – human, LL 47 cells, CellTiter-Glo luminescence, primary screen; LL 47 human lung fibroblast viability, ATP luminescence; hits give low values; viability, % at 10 µM; 85,000 compounds, 1.1% hits; AID 719, 2007;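 active = viability at or below 50% in the single dose screen; inactive = viability above 50%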;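 note: compound exposure lasted 72 h before the ATP readout; 100% = median luminescence of untreated cell-only wells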
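material = human LL 47 lung fibroblast cells | dosing = compounds added from tenfold dosing solution, 0.1% DMSO final | timing = overnight cell rest, 72 h compound treatment at 37 °C | measured by = CellTiter-Glo luminescence measuring cellular ATP | evaluation = % viability versus median cells-only luminescence | control set = cell-only wells, no compound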
Starred values were filed as active, the others as inactive; . = not tested or not shown.

SMILES	H69AR inhibit	PTK2B oligo ant	HUVEC inhibit	bCat KO growth	PTEN del growth	Lung fibro prol
O=S(=O)(Nc1cc(Sc2cccc3cccnc23)c(O)c2ccccc12)c1ccccc1	.	.	.	1.3*	1.2*	.
Cn1c(=O)n(C)c2cc(NC(=O)CSc3nnc(-c4ccccc4O)n3-c3ccccc3)ccc21	33*	1.2	75	60	63	90
O=C(Cc1ccccc1)NNC(=O)c1cnccn1	.	.	.	97	99	.
COc1ccc(N/N=C(\C=N\O)C(=O)c2ccc(OC)cc2)cc1	26*	-1.3	38*	19	22	53
CC(C)C(NC(=O)CSCc1ccc([N+](=O)[O-])cc1)C(C)C	.	.	.	65	69	.
Cc1ccc(NC(=O)CSCC#N)cc1Cl	.	.	.	100	90	.
O=C(N/N=C/c1cccs1)c1ccc2c(c1)OCO2	.	.	.	100	94	.
O=c1[nH]c2cc3c(cc2cc1C(c1nnnn1Cc1ccccc1)N1CCCc2ccccc21)OCO3 (configuration not stated)	21*	.	53	90	86	80
COc1cc(C2C(C#N)=C(N)Oc3cc(O)ccc32)cc2c1OCO2 (configuration not stated)	24*	-1.4	42	67	62	89
COc1cccc(/C=N\n2c(C)nnc2C)c1OC	.	-1.3	.	98	95	.
N#CCCn1cc(/C=N/O)c(-c2ccc(Cl)cc2)n1	95	-3.5*	101	86	89	93
COC(=O)[C@@H](NC(=O)Nc1cccc(OC)c1)C(C)C	103	0.87	99	103	101	100
COc1ccc(NC(=O)CSc2nc3sc(C)c(C)c3c(=O)n2Cc2ccco2)cc1	104	-2.4	46	92	55	73
CCN(CC)S(=O)(=O)c1ccc(N/N=C/c2cc(OC)ccc2O)nc1	.	.	.	2.7*	5	.
Fc1cccc2sc(Nc3nnc(-c4ccco4)o3)nc12	37*	-0.28	57	19	19	65
CCCCCCCC(=O)Nc1ccc(C(=O)N/N=C/c2cccc([N+](=O)[O-])c2)cc1	.	-0.86	.	1.5*	1.7*	.
CCOC(=O)/C(C#N)=C1/C=CN(c2ccccc2)C=N1	39*	0	98	97	95	103
COC(=O)C(C)(C)ONC(=O)Nc1ccccc1	.	.	.	98	91	.
Cc1ccc(S(=O)(=O)NCC2CCC(C(=O)O)CC2)cc1 (configuration not stated)	103	0.68	108	92	100	99
CCN=C(NCC)SC1CC(=O)N(c2cccc(OCC)c2)C1=O (configuration not stated)	95	-0.6	105	103	82	103
COc1ccc(/C=N/NC(=O)CNC(=O)C2COc3ccccc3O2)cc1OC (configuration not stated)	.	.	.	98	108	.
CCCCc1ccc(NC(=S)NCc2cccnc2)cc1	.	.	.	60	75	.
O=C(CSc1cn(Cc2ccccc2)c2ccccc12)NCc1ccc(F)cc1	.	.	.	89	98	.
Cc1cc(C)nc(-n2nc(C)cc2NC(=O)CN2CCCC(C)C2)n1 (configuration not stated)	63	-0.88	106	87	96	89
COc1cc2c(cc1NC(=O)CSc1ccc(C)cc1)oc1ccccc12	.	-0.62	.	99	79	.
SMILES	H69AR inhibit	PTK2B oligo ant	HUVEC inhibit	bCat KO growth	PTEN del growth	Lung fibro prol
Cc1cc(O)c2c(-c3ccccc3)cc(=O)oc2c1	39*	-2	62	91	92	87
O=C(Nc1ccc2oc(-c3ccccc3Cl)nc2c1)c1cncc(Br)c1	18*	0.63	17*	75	66	66
COc1ccc(C(=O)/C=C/c2cn(CN3CCN(C)CC3)c3ccccc23)cc1	22*	-2.6	78	14	33	101
CCCCOc1ccccc1C1CC(=O)NC2=C1C(=O)CCC2 (configuration not stated)	28*	-1.7	53	13	15	48*
O=C(Cc1c(Sc2ccccc2)c2ccccc2n1Cc1ccccc1)NCCO	.	.	.	68	61	.
Oc1ccc(-c2n[nH]c(=S)n2-c2ccc3c(c2)OCCO3)cc1	.	.	.	90	89	.
O=C(CCS(=O)(=O)c1ccccc1)Nc1nc(-c2ccccn2)cs1	4.0*	.	70	.	.	56
c1ccc(-c2cn3nc(-c4ccccc4)sc3n2)cc1	61	.	69	.	.	80
c1ccc(-n2ncc3c2ncn2nc(CSc4nc5ccccc5s4)nc32)cc1	29*	2.3	42	.	.	62
COc1cc(-c2nc3ccccn3c2/N=C/c2ccccc2)ccc1O	.	1.3	.	93	100	.
Cc1ccccc1-n1c(C)nnc1SCc1cc(=O)oc2ccc3ccccc3c12	.	-2.5	.	99	94	.
CCCCOc1ccc(-c2cc(C(=O)NNC(=S)NCC)c3ccccc3n2)cc1	.	-0.96	.	1.6*	1.8*	.
CCOc1cc(CNCCc2ccc(S(N)(=O)=O)cc2)ccc1OCc1ccc(Cl)cc1	.	0.35	.	1.4*	1.7*	.
S=C1N(c2ccccc2)C(c2cccc3ccccc23)N2CCCN12 (configuration not stated)	101	-0.69	98	92	93	94
CCOC(=O)C(C)(C)N(Cc1ccc(Cl)cc1)S(=O)(=O)c1ccc(Cl)c([N+](=O)[O-])c1	.	.	.	1.1*	1.6*	.
O=C1C=C(c2cccs2)C[C@H](c2ccccc2)[C@H]1n1nnc([N+](=O)[O-])n1	.	.	.	4.9*	4	.
CC(=O)OCCNc1cc(N2CCN(C)CC2)c2noc3c2c1C(=O)c1ccccc1-3	.	.	.	78	90	.
O=C(c1cnn2c(C(F)F)cc(-c3ccccc3)nc12)N1CCCc2ccccc21	69	-0.48	94	90	91	94
CCOc1ccc(Cl)cc1S(=O)(=O)N1CCCC1	96	-1.2	102	86	92	99
Cc1c(Cl)cccc1Nc1nc(N)nc(CN2CCc3ccccc3C2)n1	15*	-0.34	89	64	53	87
CCOc1c(Cl)cc(C(=O)Nc2ccccc2C(=O)O)cc1Cl	.	-4*	.	90	76	.
